Results: ChEMBL document CHEMBL4304768, “Modifications at Arg and Ile Give Neurotensin(8-13) Derivatives with High Stability and Retained NTS1 Receptor Affinity” (ACS Med Chem Lett, 2019)

Tests used:
[1] = Stability in human plasma assessed as percentage intact peptide at 100 uM incubated for 10 mins by LC-HRMS analysis; format: ADME, cell-free; settings: read-out: Stability
Outline: (§1)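 Peptides at 100 μM initial concentration in human plasma/PBS (1:2 v/v), incubated at 37 °C for up to 48 h (sampled at 10 min, 30 min, 1, 2, 6, 24, 48 h); intact peptide and fragments analysed by LC-HRMS. Values are means ± SEM from three independent experiments.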

[2] = Stability in human plasma assessed as percentage intact peptide at 100 uM incubated for 30 mins by LC-HRMS analysis; format: ADME, cell-free; settings: read-out: Stability; outline: as §1
[3] = Stability in human plasma assessed as percentage intact peptide at 100 uM incubated for 1 hr by LC-HRMS analysis; format: ADME, cell-free; settings: read-out: Stability; outline: as §1
[4] = Stability in human plasma assessed as half life at 100 uM by LC-HRMS analysis; format: ADME, cell-free; outline: as §1
[5] = Stability in human plasma assessed as percentage intact peptide at 100 uM incubated for 48 hrs by LC-HRMS analysis; format: ADME, cell-free; settings: read-out: Stability; outline: as §1
[6] = Stability in human plasma assessed as percentage intact peptide at 100 uM incubated for 24 hrs by LC-HRMS analysis; format: ADME, cell-free; settings: read-out: Stability; outline: as §1
[7] = Stability in human plasma assessed as percentage intact peptide at 100 uM incubated for 6 hrs by LC-HRMS analysis; format: ADME, cell-free; settings: read-out: Stability; outline: as §1
[8] = target: Neurotensin receptor type 1 (Homo sapiens, UniProt P30989); experiment: Displacement of [3H]UR-MK300 from human NSTR1 in HT-29 cells incubated for 2 hrs by liquid scintillation counter; format: cell-based
Sequence of Neurotensin receptor type 1 (P30989 whole entry): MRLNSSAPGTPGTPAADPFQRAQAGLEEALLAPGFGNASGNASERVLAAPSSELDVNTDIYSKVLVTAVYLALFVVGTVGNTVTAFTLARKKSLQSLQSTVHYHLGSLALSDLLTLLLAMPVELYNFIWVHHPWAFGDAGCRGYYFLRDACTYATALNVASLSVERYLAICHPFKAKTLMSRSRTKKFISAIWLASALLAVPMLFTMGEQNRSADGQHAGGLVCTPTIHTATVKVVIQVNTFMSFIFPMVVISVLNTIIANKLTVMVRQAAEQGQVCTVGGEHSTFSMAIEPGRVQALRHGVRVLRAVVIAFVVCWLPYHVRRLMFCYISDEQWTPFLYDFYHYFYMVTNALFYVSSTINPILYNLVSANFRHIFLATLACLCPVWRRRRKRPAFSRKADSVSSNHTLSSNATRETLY

[9] = Stability in human plasma assessed as percentage intact peptide at 100 uM incubated for 2 hrs by LC-HRMS analysis; format: ADME, cell-free; settings: read-out: Stability; outline: as §1

remaining at 10 min, 100 µM [1] [%]	remaining at 0.5 h, 100 µM [2] [%]	remaining at 1 h, 100 µM [3] [%]	half-life at 100 µM [4] [min]	remaining at 48 h, 100 µM [5] [%]	remaining at 24 h, 100 µM [6] [%]	remaining at 6 h, 100 µM [7] [%]	Ki [8] [nM]	remaining at 2 h, 100 µM [9] [%]	Compound
> 99	84	71.8	60 to 120	–	–	–	–	–	CCC(=O)N[C@@H](CCCNC(=N)N)C(=O)N[C@@H](CCCNC(=N)N)C(=O)N1CCC[C@H]1C(=O)N[C@@H](Cc1ccc(O)cc1)C(=O)N[C@H](C(=O)N[C@@H](CC(C)C)C(=O)O)[C@@H](C)CC.O=C(O)C(F)(F)F.O=C(O)C(F)(F)F
–	–	> 99	> 2880	86.8	98.3	> 99	0.88	–	CN[C@@H](CCCNC(=N)N)C(=O)N[C@@H](CCCNC(=N)N)C(=O)N1CCC[C@H]1C(=O)N[C@@H](Cc1ccc(O)cc1)C(=O)N[C@H](C(=O)N[C@@H](CC(C)C)C(=O)O)C(C)(C)C.O=C(O)C(F)(F)F.O=C(O)C(F)(F)F.O=C(O)C(F)(F)F
–	–	> 99	> 2880	> 99	> 99	> 99	1.6	–	CC(C)C[C@H](NC(=O)[C@@H](NC(=O)[C@H](Cc1ccc(O)cc1)NC(=O)[C@@H]1CCCN1C(=O)[C@H](CCCNC(=N)N)N(C)C(=O)[C@@H](N)CCCNC(=N)N)C(C)(C)C)C(=O)O.O=C(O)C(F)(F)F.O=C(O)C(F)(F)F.O=C(O)C(F)(F)F
23.1	–	< 1	< 5	< 1	< 1	–	–	–	CC[C@H](C)[C@H](NC(=O)[C@H](Cc1ccc(O)cc1)NC(=O)[C@@H]1CCCN1C(=O)[C@H](CCCNC(=N)N)NC(=O)[C@@H](N)CCCNC(=N)N)C(=O)N[C@@H](CC(C)C)C(=O)O
39.9	< 1	< 1	–	–	–	–	–	< 1	CC[C@H](C)[C@H](NC(=O)[C@H](Cc1ccc(O)cc1)NC(=O)[C@@H]1CCCN1C(=O)[C@H](CCCNC(=N)N)NC(=O)[C@@H](N)CCCNC(=N)N)C(=O)N(C)[C@@H](CC(C)C)C(=O)O
> 99	93.6	83.7	–	–	–	–	–	66.4	CC[C@H](C)[C@H](NC(=O)[C@H](Cc1ccc(O)cc1)NC(=O)[C@@H]1CCCN1C(=O)[C@H](CCCNC(=N)N)N(C)C(=O)[C@@H](N)CCCNC(=N)N)C(=O)N[C@@H](CC(C)C)C(=O)O
10.8	–	< 1	< 5	< 1	< 1	–	–	–	CC(C)C[C@H](NC(=O)[C@@H](NC(=O)[C@H](Cc1ccc(O)cc1)NC(=O)[C@@H]1CCCN1C(=O)[C@H](CCCNC(=N)N)NC(=O)[C@@H](N)CCCNC(=N)N)C(C)(C)C)C(=O)O.O=C(O)C(F)(F)F.O=C(O)C(F)(F)F.O=C(O)C(F)(F)F
2.6	< 1	< 1	–	–	–	–	–	< 1	CC[C@H](C)[C@@H](C(=O)N[C@@H](CC(C)C)C(=O)O)N(C)C(=O)[C@H](Cc1ccc(O)cc1)NC(=O)[C@@H]1CCCN1C(=O)[C@H](CCCNC(=N)N)NC(=O)[C@@H](N)CCCNC(=N)N
–	–	> 99	–	92.5	> 99	> 99	18	–	CCC(=O)N[C@@H](CCCNC(=N)N)C(=O)N[C@@H](CCCNC(=N)N)C(=O)N1CCC[C@H]1C(=O)N[C@@H](Cc1ccc(O)cc1)C(=O)N[C@H](C(=O)N[C@@H](CC(C)C)C(=O)O)C(C)(C)C
92.1	88.2	79.7	< 300	–	–	–	0.223	70.8	CC[C@H](C)[C@H](NC(=O)[C@H](Cc1ccc(O)cc1)NC(=O)[C@@H]1CCCN1C(=O)[C@H](CCCNC(=N)N)NC(=O)[C@H](CCCNC(=N)N)NC)C(=O)N[C@@H](CC(C)C)C(=O)O.O=C(O)C(F)(F)F.O=C(O)C(F)(F)F.O=C(O)C(F)(F)F
22.9	< 1	< 1	–	–	–	–	–	< 1	CC[C@H](C)[C@H](NC(=O)[C@H](Cc1ccc(O)cc1)N(C)C(=O)[C@@H]1CCCN1C(=O)[C@H](CCCNC(=N)N)NC(=O)[C@@H](N)CCCNC(=N)N)C(=O)N[C@@H](CC(C)C)C(=O)O
